Only some compounds are listed: those with a hit (about 5.8% of all), similar ones and a draw of the others.
T cruzi growth-1: blocks T. cruzi growth in NIH3T3 culture; 5.9% of 77,000 active; AID 624255; T. cruzi beta-gal in NIH3T3, GalScreen luminescence, 90 h; inhibition, % at 8.34 µM;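 active means mean inhibition above about 93%, with at least 55% of replicates each passing it, limit read from the data, passing the limit was not always enough; inconclusive means only one of those two conditions holds; inactive means neither condition holds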
IDH1 mut inh: inhibitors of human IDH1 R132H; IDH1 R132H reductase, diaphorase/resazurin fluorescence, 60 min; inhibition, % at 10 µM; 0.18% of 70,000 active; AID 624101; in the data active means inhibition above about 34%; inconclusive means no clear call, values can overlap the other calls; inactive means below about 11%;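 further: 0% = DMSO and 100% = no enzyme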
Target sequence (O75874 whole entry R132H): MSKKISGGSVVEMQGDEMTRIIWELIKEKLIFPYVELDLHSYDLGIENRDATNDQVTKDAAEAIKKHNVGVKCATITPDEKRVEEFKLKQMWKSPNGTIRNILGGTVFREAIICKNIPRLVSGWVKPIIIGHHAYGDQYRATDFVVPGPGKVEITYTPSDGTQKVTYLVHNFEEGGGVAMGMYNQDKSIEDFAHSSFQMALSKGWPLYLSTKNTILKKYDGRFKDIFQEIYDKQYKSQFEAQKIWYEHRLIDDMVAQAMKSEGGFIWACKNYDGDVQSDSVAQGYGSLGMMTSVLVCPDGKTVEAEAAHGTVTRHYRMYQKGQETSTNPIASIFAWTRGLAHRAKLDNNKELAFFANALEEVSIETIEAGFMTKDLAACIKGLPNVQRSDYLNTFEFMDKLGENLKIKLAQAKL
KDM4C inh: KDM4C (human) demethylase inhibition | Q9H3R0 | GST-KDM4C 2-372, H3K9me3 peptide, LANCE TR-FRET | inhibition, % at 12.5 µM | 0.15% of 96,000 active | AID 720574;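 active means mean replicate inhibition above about 25%, with at least 55% of replicates also reaching it, limit read from the data, passing the limit was not always enough; inconclusive means only one of those two conditions met; inactive means neither condition met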
Target sequence (Q9H3R0 2-372 limits assumed): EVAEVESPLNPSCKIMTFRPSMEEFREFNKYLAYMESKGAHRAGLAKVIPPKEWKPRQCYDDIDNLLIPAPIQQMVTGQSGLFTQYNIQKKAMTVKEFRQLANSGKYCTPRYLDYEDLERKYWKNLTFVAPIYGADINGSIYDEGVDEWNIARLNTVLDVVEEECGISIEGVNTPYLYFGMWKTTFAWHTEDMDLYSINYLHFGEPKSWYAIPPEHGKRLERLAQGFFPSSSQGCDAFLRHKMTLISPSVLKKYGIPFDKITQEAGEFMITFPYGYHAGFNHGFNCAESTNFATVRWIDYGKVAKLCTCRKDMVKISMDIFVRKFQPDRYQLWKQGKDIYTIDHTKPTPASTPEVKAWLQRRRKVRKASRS
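System – N-terminal GST-fused human GASC-1 (KDM4C) fragment, residues 2-372 · Input – enzyme final amount 10 nM · Technique – LANCE TR-FRET, Eu antibody, ULight-streptavidin, EDTA, ex 340 nm, em 618/671 nm · Medium – HEPES buffer, pH 7.5, plus ascorbate · Incubation – enzyme reaction 30 min, then detection 60 min, both room temperature · Reagent – H3K9me3 peptide with Fe(II)/2OG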
Pf Dd2 inh: inhibitors of Plasmodium falciparum Dd2 growth; P. falciparum Dd2 growth, SYBR Green, 72 h; active compounds read low; activity change, % at 10 µM; 2.3% of 94,000 active; AID 1159554; in the data active means activity change below about -80%; inconclusive means no clear call, values can overlap the other calls
T cruzi growth-2: Trypanosoma cruzi proliferation inhibition. shares compounds with T cruzi growth-1. T. cruzi beta-gal in NIH3T3, GalScreen luminescence, 90 h. inhibition, % at 8.35 µM. 72% of 5,600 active;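 active means mean replicate inhibition above about 95% and at least 55% of replicates individually reaching it, limit read from the data; inconclusive means only one of the two criteria is met; inactive means neither criterion is met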
T cruzi growth-3: blocks T. cruzi growth in NIH3T3 host cells; shares compounds with T cruzi growth-1; 21% of 5,600 active; AID 651740; inhibition, % at 2.09 µM; T. cruzi beta-gal in NIH3T3, GalScreen luminescence, 90 h;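 active means mean inhibition above about 95%, with at least 55% of replicates also reaching it, limit read from the data; inconclusive means meets just one of the two conditions; inactive means meets neither condition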;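 further: plate controls were neutral control median for no effect and positive control median for full effect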
NIH3T3 tox: kills mouse NIH/3T3 fibroblasts; shares compounds with T cruzi growth-1; NIH/3T3 viability, CellTiter-Glo ATP luminescence, 90 h; cytotoxicity (signal decrease), % at 8.35 µM; 14% of 5,600 active; AID 651742;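 active means mean signal decrease across replicates above about 35% based on untreated-well scatter, with enough replicates individually passing, limit read from the data; inconclusive means no rule stated though some were filed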;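 further: 0% = median of neutral control wells and 100% = median of positive control wells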
NIH3T3 tox 2: NIH/3T3 (mouse) viability loss; shares compounds with T cruzi growth-1; NIH/3T3 viability, CellTiter-Glo ATP luminescence, 90 h; inhibition, % at 24.9 µM; 56% of 5,600 active;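 active means mean loss of cell viability signal at or above a set limit, and enough replicates individually reaching it; inconclusive means meets only the mean limit or only the replicate share; inactive means meets neither condition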;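 further: 0% = median of neutral control wells and 100% = median of positive control wells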
Starred values were filed as active, the others as inactive; ? = inconclusive; / = not tested or not shown.

SMILES	T cruzi growth-1	IDH1 mut inh	KDM4C inh	Pf Dd2 inh	T cruzi growth-2	T cruzi growth-3	NIH3T3 tox	NIH3T3 tox 2
C[C@@H]1CN([C@H](C)CO)C(=O)c2cccc(NC(=O)Nc3ccccc3)c2O[C@@H]1CN(C)C(=O)Nc1ccccc1	64.3	/	-0.4	-40.6	/	/	/	/
CN(C)C(=O)C[C@H]1CC[C@@H](NC(=O)c2ccc(F)cc2)[C@H](CO)O1	29.1	0.0	-0.8	-10.5	/	/	/	/
C[C@@H]1CCCCO[C@@H](CN(C)S(=O)(=O)c2ccc(F)cc2)[C@H](C)CN([C@@H](C)CO)C(=O)c2cc(NS(=O)(=O)c3ccc(F)cc3)ccc2O1	109.2*	/	-1.6	-20.1	105.7*	85.5	-0.1	10.8
C[C@H](CO)N1C[C@H](C)[C@H](CN(C)CC2CC2)Oc2ccc(NC(=O)Nc3ccc(C(F)(F)F)cc3)cc2CC1=O	28.8	/	-0.5	-76.1	/	/	/	/
C[C@H]1CN([C@@H](C)CO)C(=O)c2cc(NC(=O)Nc3cccc4ccccc34)ccc2O[C@H]1CN(C)Cc1ccc(-c2ccccc2)cc1	80.6	-1.3	-4.5	-11.8	/	/	/	/
N#C[C@@H]1N[C@H](CO)[C@@H]1c1ccc(C#Cc2ccccc2F)cc1	78.7	/	-1.4	7.4	/	/	/	/
COc1ccc(S(=O)(=O)N(C)C[C@@H]2OCCCC[C@@H](C)Oc3ccc(NC(=O)Nc4ccc(C(F)(F)F)cc4)cc3C(=O)N([C@@H](C)CO)C[C@H]2C)cc1	89.8	/	0.0	-75.0	/	/	/	/
COc1ccc(NC(=O)N2CCCCN3[C@H](C2)[C@H](c2ccc(C4=CCCC4)cc2)[C@@H]3CO)cc1	47.6	/	/	-23.8	/	/	/	/
Cc1noc(C)c1S(=O)(=O)N(C)C[C@H]1OCCCC[C@@H](C)Oc2ccc(NC(=O)NC3CCCCC3)cc2C(=O)N([C@@H](C)CO)C[C@@H]1C	48.2	0.5	-1.0	-67.3	/	/	/	/
C[C@@H]1CN([C@H](C)CO)C(=O)c2cc(C3=CCCCC3)cnc2O[C@H]1CN(C)Cc1ccccc1	-43.4	0.9	0.9	-24.1	/	/	/	/
C[C@H](CO)N1C[C@H](C)[C@H](CN(C)C(=O)Nc2ccc3c(c2)OCO3)OCCCC[C@H](C)Oc2ccc(NS(=O)(=O)c3ccccc3)cc2C1=O	101.3*	-1.6	0.0	-35.0	107.0*	40.5	6.1	-4.9
O=C(CCCCCCC(=O)N/N=C/c1cccnc1Br)NO	/	0.0	/	/	/	/	/	/
C[C@H]1CN([C@@H](C)CO)C(=O)c2c(c3ccccc3n2C)-c2ccccc2CO[C@H]1CN(C)S(=O)(=O)c1cn(C)cn1	101.4*	-2.3	-0.2	-22.6	16.4	7.2	2.0	22.3
CCC1(c2ncc[nH]2)Cc2ccccc2O1 (stereo not given)	/	0.2	/	/	/	/	/	/
C[C@@H]1CCCCO[C@H](CN(C)S(=O)(=O)c2ccc(Cl)cc2)[C@@H](C)CN([C@@H](C)CO)C(=O)c2cc(NC(=O)Cc3ccccc3)ccc2O1	105.2*	-0.6	-1.9	-68.1	104.8*	87.0	-15.8	46.4*
N=c1c2cnn(-c3ccccc3)c2ncn1/N=C/c1ccc(Cl)cc1	/	-0.2	/	/	/	/	/	/
Cc1ccc(S(=O)(=O)Nc2ccc3c(c2)C(=O)N([C@H](C)CO)C[C@@H](C)[C@H](CN(C)C(=O)Cc2ccccc2)OCCCC[C@@H](C)O3)cc1	96.6*	-4.3	0.2	-32.1	107.5*	63.1	1.2	-15.0
O=C(C[C@H]1CC[C@H]2[C@@H](COC[C@@H](O)CN2S(=O)(=O)c2cccc(F)c2)O1)Nc1ccc(-c2ccccc2)cc1	74.4	/	-0.6	-15.3	/	/	/	/
COC(=O)/C=C(\C)CCC1(C)C(C)CCC2(C)C(C)=CC(=O)CC21 (stereo not given)	/	-0.3	/	/	/	/	/	/
COc1ccc(S(=O)(=O)Nc2cccc3c2O[C@H](CN(C)Cc2ccc(C(=O)O)cc2)[C@H](C)CN([C@@H](C)CO)C3=O)cc1	?	-0.2	0.5	23.2	77.7	-0.4	-2.8	14.8
C[C@H]1CCCCO[C@@H](CN(C)C(=O)Nc2ccc(F)cc2)[C@@H](C)CN([C@@H](C)CO)C(=O)c2cc(NS(=O)(=O)c3cccs3)ccc2O1	47.4	0.6	-1.3	-57.4	/	/	/	/
O=C(Nc1ccccc1)N1CCCCN2[C@@H](CO)[C@H](c3ccc(C#Cc4ccccc4)cc3)[C@@H]2C1	68.5	/	-0.9	-73.7	/	/	/	/
C[C@H]1CN([C@@H](C)CO)C(=O)Cc2cc(NC(=O)C3CCCCC3)ccc2O[C@H]1CN(C)Cc1ccncc1	21.0	2.4	0.8	-7.7	/	/	/	/
COCC#Cc1cnc2c(c1)C(=O)N([C@@H](C)CO)C[C@@H](C)[C@@H](CN(C)C(=O)C1CC1)O2	-40.7	/	1.8	-0.1	/	/	/	/
C[C@@H]1CCCCO[C@H](CN(C)S(=O)(=O)c2ccc(F)cc2)[C@H](C)CN([C@H](C)CO)C(=O)c2cc(NC(=O)C3CCCCC3)ccc2O1	?	-1.6	-0.1	-78.6	111.9*	60.1	-4.7	10.8
SMILES	T cruzi growth-1	IDH1 mut inh	KDM4C inh	Pf Dd2 inh	T cruzi growth-2	T cruzi growth-3	NIH3T3 tox	NIH3T3 tox 2
CCCN1[C@@H]2Cn3c(ccc(-c4ccc(F)cc4)c3=O)[C@H]1[C@@H](C(=O)NCC)[C@@H]2CO	/	/	-0.8	47.4	/	/	/	/
CCCC#Cc1ccc2c(c1)O[C@H](CN(C)C(=O)c1ccccc1)[C@H](C)CN([C@@H](C)CO)S2(=O)=O	96.3*	-1.6	-0.8	-52.7	101.9*	76.9	-2.9	26.1*
COCC(=O)N1[C@H](CO)[C@@H](c2ccc(-c3cccc(OC)c3)cc2)C12CN(C(C)=O)C2	/	/	-0.5	16.6	/	/	/	/
CCc1cnc(N2[C@H](C#N)[C@H](c3ccc(C#CC(C)C)cc3)[C@H]2CO)s1	106.8*	/	-1.2	-13.4	98.0*	108.4*	16.0	25.5*
N#C[C@H]1N[C@H](CO)[C@H]1c1ccc(C#Cc2ccc(F)cc2)cc1	101.3*	/	-3.1	-1.0	101.1*	76.1	12.8	19.1
COc1ccc(S(=O)(=O)N(C)C[C@@H]2OCCCC[C@@H](C)Oc3ccc(NS(=O)(=O)c4ccc(F)cc4)cc3C(=O)N([C@@H](C)CO)C[C@@H]2C)cc1	111.8*	4.5	-0.1	-63.7	101.1*	65.1	-1.5	52.6*
C[C@@H]1CCCCO[C@H](CN(C)Cc2ccc(C(F)(F)F)cc2)[C@H](C)CN([C@@H](C)CO)C(=O)c2cc(NC(=O)Nc3ccc(F)cc3)ccc2O1	99.7*	/	-0.3	-79.6	?	116.9*	17.6	29.7*
C[C@H]1CN([C@@H](C)CO)C(=O)c2cccc(NC(=O)c3ccc(-c4nccs4)cc3)c2O[C@@H]1CN(C)Cc1ccc(C(F)(F)F)cc1	109.3*	-0.7	-2.4	-71.2	94.8	87.0	-4.4	83.7*
O=C(C[C@H]1C[C@H]2c3cc(NC(=O)NC4CCCC4)ccc3O[C@H]2[C@@H](CO)O1)NCc1ccc(Cl)cc1	105.1*	0.8	-1.4	-14.4	2.3	-7.5	5.9	-0.8
Cc1ccccc1S(=O)(=O)N1CCCCN2[C@H](CO)[C@@H](c3ccc(-c4cccc(F)c4)cc3)[C@H]2C1	106.3*	/	-0.9	-39.8	103.5*	59.2	18.2	75.8*

High-throughput results deposited in PubChem BioAssay by Broad Institute.
